Assay outcomes from PubChem.
This is a sample that favours compounds with a hit; in the whole collection about 3.1% have one here.
KCNQ1 block: blocks the human KCNQ1 potassium channel; P51787; CHO-K1 KCNQ1, FluxOR thallium flux fluorescence; active compounds read high; 310,000 compounds, 1.3% hits; B-score at 10 µM;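 active = compounds whose thallium flux B-score, printed positive for inhibition, exceeds three library SD while starting fluorescence stays within three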;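 also: channel opened by potassium depolarization with thallium stimulus after 20 min compound exposure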
KCNQ1 pot: human KCNQ1 channel potentiation or activation; P51787; CHO-K1 KCNQ1, thallium flux FluxOR fluorescence; active compounds read high; B-score at 10 µM; 310,000 compounds, 0.35% hits;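 active = fluorescence ratio B-score, a plate-corrected score, at least three library SD, with initial intensity B-score within 5 SD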
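Test system: CHO-K1 cells stably expressing KCNQ1 / Medium: assay buffer / Also added: depolarizing K+/Tl+ stimulus, K2SO4 and Tl2SO4 each 12.5 mM in 5x stock / Incubation: 90 min dye loading and 20 min compound exposure, both at room temperature / Signal: thallium influx via FluxOR fluorescence, kinetic imaging / Evaluation: B score of baseline-normalized fluorescence ratio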
KCNK3 block: human KCNK3 channel inhibition, primary screen; AID 602410; 340,000 compounds, 0.84% hits; CHO-KCNK3 thallium flux, FluxOR fluorescence; active compounds read low; B-score at 10 µM;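 active = B-score under library mean minus 4 SD, starting fluorescence ratio at most library mean plus 5 SD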;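 also: more negative B-score means stronger inhibition of thallium flux through KCNK3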
Target sequence (O14649 whole entry, looked up): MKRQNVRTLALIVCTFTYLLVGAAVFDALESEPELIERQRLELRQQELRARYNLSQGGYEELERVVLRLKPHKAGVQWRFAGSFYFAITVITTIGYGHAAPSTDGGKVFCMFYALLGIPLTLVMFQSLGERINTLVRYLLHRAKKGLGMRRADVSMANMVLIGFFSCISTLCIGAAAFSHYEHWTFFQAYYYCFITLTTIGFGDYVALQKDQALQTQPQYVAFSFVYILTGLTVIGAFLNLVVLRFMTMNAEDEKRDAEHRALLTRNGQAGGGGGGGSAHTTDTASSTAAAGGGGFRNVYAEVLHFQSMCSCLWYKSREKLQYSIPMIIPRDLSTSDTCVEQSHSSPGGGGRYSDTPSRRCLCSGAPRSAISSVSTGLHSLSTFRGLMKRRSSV
KCNK9 inh: human KCNK9 channel inhibition; Q9NPC2; AID 488922; B-score at 10 µM; 310,000 compounds, 1.2% hits; HEK293 KCNK9, FluxOR thallium flux fluorescence; active compounds read low;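 active = ratio B-score over 3 SD below the library mean, with starting fluorescence within 5 SD of its mean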;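 also: negative B-score means less thallium flux so channel inhibition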
hERG protect: hERG (human) protection from proarrhythmic block | Q12809 | CHO-hERG, FluxOR thallium flux, dofetilide IC70 present | activation (rescue from dofetilide block), less the hit threshold, % at 10 µM | 310,000 compounds, 0.51% hits;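 active = activation above the mean of controls blocked by dofetilide plus 5 SD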;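 also: thallium influx through hERG after potassium depolarization seen as dye fluorescence rise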
Large screens that a line does not name were inactive.

O=C(COC(=O)c1ccc(O)cc1O)Nc1cccc2ccccc12	none (no result: KCNQ1 block, KCNQ1 pot, KCNK9 inh, hERG protect)
Cc1ccccc1SCC(=O)Nc1cc(C(F)(F)F)ccc1N1CCOCC1	KCNQ1 block 14
Nc1cccc(N2C(=O)c3cccc4c(N)ccc(c34)C2=O)c1	KCNQ1 block 11
O=C(CCC1CCCCC1)Nc1cc(Cl)ccc1N1CCOCC1	KCNK3 block -9 (no result: KCNQ1 block, KCNQ1 pot, KCNK9 inh, hERG protect)
CCOC(=O)C(=NCCCN(C)C)NNc1ccc(Br)cc1	none
O=C(c1cnn(C(=O)c2ccc(O)cc2)c1)c1ccccc1O	KCNQ1 block 6 (no result: KCNK3 block)
O=Nc1c(O)n(Cc2cccc(Cl)c2)c2ccccc12	none
N#Cc1c(C(F)(F)F)cc(-c2ccc(Cl)cc2)[nH]c1=O	none
Cc1ccccc1NC(=O)COc1ccccc1C	none
COc1ccc2cc1Oc1ccc(cc1)CC1c3c(cc(OC)c4c3Oc3cc5c(cc3O4)CCNC5C2)CCN1C (configuration not stated)	KCNQ1 block 9
COc1ccc(NC(=O)CN(C)C(=O)/C=C/c2cn(-c3ccccc3)nc2-c2ccc(C)cc2)cc1	none
Cc1ccc(C(=O)C2C(=O)c3ccccc3C2=O)cc1	none
Cc1cc(OCC(=O)NNC(=S)NC(=O)c2cccs2)ccc1Cl	KCNQ1 pot 15
COc1cccc(-c2cc(C(=O)Nc3ccc([N+](=O)[O-])cn3)c3ccccc3n2)c1	KCNK9 inh -7.8
COc1ccccc1Oc1ccc(N/C=C/C(=O)c2ccco2)cc1	none
Cc1noc(NS(=O)(=O)c2ccc(NC(=O)c3ccc(Cl)c(S(=O)(=O)N(C)c4ccccc4)c3)cc2)c1C	none (no result: KCNQ1 block, KCNQ1 pot, KCNK9 inh, hERG protect)
O=C(Cc1ccc(Cl)cc1)NNC1CC(=O)N(c2ccc3ccccc3c2)C1=O (configuration not stated)	none
CCOC(=O)c1ccc(Oc2nc(NC(C)(C)C)nc(N(C)C)n2)cc1	KCNQ1 pot 27
S=C(N/N=C/c1cccc2ccccc12)Nc1cccc(Cl)c1	KCNQ1 pot 8, hERG protect 5.3
CCC(C)N1CCN(C(=O)c2cc(OC)cc(OC)c2)CC1 (configuration not stated)	hERG protect 5.2
N#Cc1ccccc1OCC(=O)Nc1ccc(S(=O)(=O)N2CCOCC2)cc1	none (no result: KCNQ1 block, KCNQ1 pot, KCNK9 inh, hERG protect)
C/C(N)=C(\C#N)C(=O)NCc1ccccn1	none
O=C(CSc1cn[nH]n1)Nc1cccc(C(F)(F)F)c1	KCNK9 inh -7.5
Oc1c(Br)cc(Br)cc1CNc1ccc(F)cc1	none
O=S(=O)(Nc1nc2ccccc2nc1Cl)c1ccc(Br)cc1	KCNQ1 block 9
Cc1ccc(N2C(=O)c3cccc(Oc4ccc(Cl)cc4)c3C2=O)c(C)c1	none
Cc1ccc(-c2nc3c(Cl)cc(Cl)cc3c(=O)n2O)cc1	KCNQ1 pot 105, hERG protect 55
CCCCc1nc2sc3c(SCCN(C)C)ncnc3c2c2c1CCC2	KCNQ1 pot 21
c1ccc(-c2nc(N3CCN(c4ccccc4)CC3)nc(-n3ccnc3)n2)cc1	KCNK9 inh -7.1
CCCCc1c(C)nc2cc(-c3ccco3)[nH]n2c1=O	none
CN(C)c1ccc(/C=N\NC(=S)SCN2C(=O)C3CCC(C)(C2=O)C3(C)C)cc1 (configuration not stated)	none (no result: KCNQ1 block, KCNQ1 pot, KCNK9 inh, hERG protect)
Cc1ccc(C)n1-c1ccc(C(=O)N2CCC(C(N)=O)CC2)cc1	hERG protect 7.2
COc1ccc2c(c1OC)C(=O)OC2C/C(=N\NC(N)=O)c1ccccc1 (configuration not stated)	none
Cc1cc(C(C#N)c2ccc(Cl)cc2)c(Cl)cc1NC(=O)c1cc(I)cc(I)c1O (configuration not stated)	KCNQ1 pot 8
Cc1ccccc1NC(=O)CSc1nnc(CNC(=O)c2ccc3c(c2)OCO3)n1C	none
CCOc1cc(NC(=O)C2CC2)c(OCC)cc1NC(=O)c1cc(OC)c(OC)c(OC)c1	none
NS(=O)(=O)c1ccc(CCNC(=O)CSc2ccc([N+](=O)[O-])cc2)cc1	none
O=c1[nH]c(SCc2cccc(F)c2)nc2c1CCCC2	none
CC(=O)Nc1ccc(NC(=O)C(C)n2nc(C)c([N+](=O)[O-])c2C)cc1 (configuration not stated)	none
CC(=O)Nc1cc2c3c(cccc3c1)-c1ccccc1-2	none (no result: KCNQ1 block, KCNQ1 pot, KCNK9 inh, hERG protect)
COc1ccccc1C(=O)NCCC(=O)Nc1ccc(S(=O)(=O)N2CC(C)CC(C)C2)cc1 (configuration not stated)	none (no result: KCNQ1 block, KCNQ1 pot, KCNK9 inh, hERG protect)
Cc1ccc(S(=O)(=O)CCC(=O)c2ccc(F)cc2)cc1	none
CCC(C)(C(=O)NC1CCCC1)N(C(=O)Cc1cccs1)c1c(C)n(C)n(-c2ccccc2)c1=O (configuration not stated)	KCNQ1 block 10
CCC(=O)Nc1nc2ccc([N+](=O)[O-])cc2s1	none
Cc1ccc(SC(C)C(=O)N2CCC(C(N)=O)CC2)cc1 (configuration not stated)	none
CCn1c(C)c(C)c2cc(C(=O)Nc3cccc(Cl)c3)ccc21	KCNQ1 block 6
O=C(/C=C\c1cn(-c2ccccc2)nc1-c1ccccc1)Nc1nccs1	KCNK9 inh -8
S=c1[nH]nc(COc2ccccc2)n1/N=C/c1ccc(Cl)cc1	none
CCCC(=O)Nc1ccc(C(=O)Nc2cc(C(F)(F)F)ccc2Cl)cc1	none
S=C(N/N=C/c1ccccc1Cl)Nc1ccccc1	none
COc1ccc(/C=C/c2cc(-c3ccc(C)cc3)o[n+]2C)cc1	KCNQ1 block 9
Cc1ccc(S(=O)(=O)N(Cc2n[nH]c(=S)n2-c2ccccc2)c2cccc(Cl)c2)cc1	KCNQ1 block 6
CCC(C(=O)NC1CCCCC1)N(Cc1cccs1)C(=O)c1snc(C(N)=O)c1N (configuration not stated)	KCNQ1 block 6
O=C1c2nc3cc(-c4ccco4)[nH]n3c(=O)c2CN1Cc1ccccc1	hERG protect 5.0
Cc1c(-c2nc(-c3ccncc3)no2)cccc1[N+](=O)[O-]	KCNQ1 pot 11
CCOc1cc(CNc2ccccc2)cc(Br)c1OCc1ccccc1F	KCNK9 inh -7.64
O=C(COC(=O)C1=COCCO1)Nc1ccc(OC(F)F)cc1	none
O=C(NCc1ccco1)c1ccc2c(c1)N(Cc1ccccc1)CCS2	none
CCCc1cc2c(-c3ccccc3)cc(=O)oc2cc1OCc1ccc(C(=O)O)o1	KCNQ1 pot 9
NC(=O)C1CCN(C(=O)CSc2nc3ccccc3s2)CC1	hERG protect 5.6
Cc1oc(C)c2c(=O)ccc3c(c12)OC(N)=C(C#N)C3c1ccccc1Cl (configuration not stated)	KCNQ1 block 6
CC1CCc2c(sc3ncn(CC(=O)N4CCCCC4)c(=O)c23)C1 (configuration not stated)	none
CN1CCN(Cc2cc(=O)oc3cc4c(cc23)CCC4)CC1	none
COc1ccccc1N1N=C(c2ccc([N+](=O)[O-])cc2)CC1c1ccccc1 (configuration not stated)	KCNQ1 block 12
CN(C(=O)c1cccc(NC(=O)Cc2ccc(NC(=O)C3CCCN(C(=O)c4ccccc4)C3)cc2)c1)C1CCCC1 (configuration not stated)	none (no result: KCNQ1 block, KCNQ1 pot, KCNK9 inh, hERG protect)
C=CCNC(=O)C(C#N)c1nc2ccccc2nc1N1CCCCCC1 (configuration not stated)	KCNQ1 block 6
CN(Cc1ccccc1)C(=O)COC(=O)c1cc(=O)[nH]c2ccccc12	none (no result: KCNQ1 block, KCNQ1 pot, KCNK9 inh, hERG protect)
O=[N+]([O-])c1ccc(N2CCN(c3cccc(Cl)c3)CC2)nc1	KCNK9 inh -6.6
